The record followed here is ChEMBL document CHEMBL1149661, “Synthesis, biological evaluation, and molecular modeling of 3,5-substituted-N1-phenyl-N4,N4-di-n-butylsulfanilamides as antikinetoplastid antimicrotubule agents” (Bioorg Med Chem, 2007).

Molecules are shown by their SMILES.

Series [1] can be described thus: Inhibition of Leishmania tarentolae tubulin assembly. The method in brief: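 Purified Leishmania tarentolae tubulin, 1.5 mg/mL, polymerized with or without compound. Assembly read as the absorbance change at 351 nm after 20 min at 30 °C, compared with untreated controls. Assembly kinetics were also followed over time. IC50 is the mean ± SD of at least three independent experiments.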

The next series relates to Leishmania donovani. Nature of the series: Growth inhibition against Leishmania donovani. The series is classed as functional, organism-based.
The test system of series [2] is Trypanosoma brucei brucei. Nature of the series: Growth inhibition against Trypanosoma brucei brucei. The series is classed as functional, organism-based.
A short description of series [3]: Toxicity against monkey Vero cells. The note with it: Chlorocebus sabaeus (monkey). The series is classed as cell-based.
A further series has as its target Tubulin (Sus scrofa, UniProt P02554+P02550). Nature of the series: Inhibition of porcine tubulin assembly. The series is classed as protein assay. The method, boiled down:
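Purified porcine brain tubulin at a final 2 mg/mL (raised from 1.5 mg/mL to make control assembly more reproducible). Polymerization read as the absorbance change at 351 nm after 20 min at 30 °C relative to controls. IC50 is the mean ± SD of at least three independent experiments.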

The target of a further series is Tubulin (Sus scrofa) (UniProt P02554+P02550). Nature of the series: Inhibition of porcine tubulin assembly at 100 uM. The series is classed as protein assay. The method, boiled down: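 Porcine brain tubulin at a final 2 mg/mL, assembled with compound at a single 100 μM. Inhibition taken from the absorbance change at 351 nm after 20 min at 30 °C, relative to controls without compound.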
Chain of Tubulin (Sus scrofa) (P02550 whole entry, looked up): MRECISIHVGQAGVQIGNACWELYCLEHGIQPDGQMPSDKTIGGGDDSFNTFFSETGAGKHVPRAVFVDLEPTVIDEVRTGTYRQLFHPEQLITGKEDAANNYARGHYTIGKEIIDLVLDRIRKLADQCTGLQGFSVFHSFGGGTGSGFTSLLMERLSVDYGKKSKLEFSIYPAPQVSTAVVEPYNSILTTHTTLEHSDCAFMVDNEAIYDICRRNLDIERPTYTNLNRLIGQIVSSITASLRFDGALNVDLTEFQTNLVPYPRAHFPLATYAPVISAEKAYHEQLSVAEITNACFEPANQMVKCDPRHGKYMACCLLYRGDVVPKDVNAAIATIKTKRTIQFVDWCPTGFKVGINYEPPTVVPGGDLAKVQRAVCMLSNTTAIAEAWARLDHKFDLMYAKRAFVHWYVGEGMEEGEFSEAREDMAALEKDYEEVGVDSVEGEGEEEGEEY
Chain of Tubulin (Sus scrofa) (P02554 whole entry, looked up): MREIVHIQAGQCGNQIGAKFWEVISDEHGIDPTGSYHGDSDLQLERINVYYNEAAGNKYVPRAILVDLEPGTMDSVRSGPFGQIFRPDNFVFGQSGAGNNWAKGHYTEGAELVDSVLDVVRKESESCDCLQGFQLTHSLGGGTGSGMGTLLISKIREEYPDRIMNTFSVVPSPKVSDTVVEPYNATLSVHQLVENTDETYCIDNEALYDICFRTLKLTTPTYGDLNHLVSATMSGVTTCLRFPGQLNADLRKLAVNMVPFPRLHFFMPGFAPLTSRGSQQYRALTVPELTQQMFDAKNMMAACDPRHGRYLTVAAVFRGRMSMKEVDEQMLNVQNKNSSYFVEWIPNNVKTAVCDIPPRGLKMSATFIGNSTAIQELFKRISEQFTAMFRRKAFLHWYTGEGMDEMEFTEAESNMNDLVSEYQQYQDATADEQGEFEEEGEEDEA

As a reminder, the IC50 is the point on the concentration scale where inhibition reaches its midpoint. On to `CCCCN(CCCC)c1c(C(=O)OC)cc(S(=O)(=O)Nc2ccccc2)cc1C(=O)OC`, for which the IC50 in series [1] is above 100 µM; in the series on Leishmania donovani it was above 50 µM; in series [2], above 50 µM.
As to `CCCCN(CCCC)c1c(C(N)=O)cc(S(=O)(=O)Nc2ccccc2)cc1C(N)=O`, the results for the IC50 (in series [1]; in the series with Leishmania donovani; in series [2]) were above 100 µM, above 50 µM and above 50 µM, respectively.
In the case of `COc1cc([C@@H]2c3cc4c(cc3[C@H](O)[C@H]3COC(=O)[C@H]23)OCO4)cc(OC)c1OC` [PODOFILOX], half-maximal inhibition in series [3] (IC50) was put at 0.016 µM.
Turning to `CCCCN(CCCC)c1c(C#N)cc(S(=O)(=O)Nc2ccccc2)cc1C#N`, the half-inhibitory concentration (IC50) in series [1] is 6.6 µM; at Tubulin, above 50 µM; in the series on Leishmania donovani, 4.4 µM; in series [2] it was 0.26 µM; in series [3], 16 µM.
With `Cc1ccc(C(=O)Nc2ccc(S(=O)(=O)O)c3cc(S(=O)(=O)O)cc(S(=O)(=O)O)c23)cc1NC(=O)c1cccc(NC(=O)Nc2cccc(C(=O)Nc3cc(C(=O)Nc4ccc(S(=O)(=O)O)c5cc(S(=O)(=O)O)cc(S(=O)(=O)O)c45)ccc3C)c2)c1` [SURAMIN], the IC50 in series [2] was 0.077 µM.
As for `CCCCN(CCCC)c1c(C(=O)O)cc(S(=O)(=O)Nc2ccccc2)cc1C(=O)O`, the IC50 in series [1] was above 100 µM; in the series on Leishmania donovani, above 50 µM; in series [2], above 50 µM.
Regarding `CCCCN(CCCC)c1c([N+](=O)[O-])cc(S(=O)(=O)Nc2ccccc2)cc1[N+](=O)[O-]`, the half-maximal inhibitory concentration (IC50) is 7.4 µM in series [1]; above 40 µM on Tubulin; 2.3 µM in the series with Leishmania donovani; 0.18 µM in series [2]; 9.7 µM in series [3].
The inhibition is the change of the read-out against control, counted positive when it falls. Turning to `CCCCN(CCCC)c1c(N)cc(S(=O)(=O)Nc2ccccc2)cc1N`, the IC50 was above 100 µM in series [1]; above 50 µM on Tubulin; 12 µM with Leishmania donovani; 4 µM in series [2]; 27 µM in series [3]. Also, the inhibition against Tubulin (Sus scrofa) is 50%.
For the compound `CCCCN(CCCC)c1c(C(C)=O)cc(S(=O)(=O)Nc2ccccc2)cc1C(C)=O`, the IC50 was above 100 µM in series [1]; above 100 µM against Tubulin; 30 µM in the series with Leishmania donovani; 1.6 µM in series [2]; 26 µM in series [3].
In the series with Leishmania donovani, `N=C(N)c1ccc(OCCCCCOc2ccc(C(=N)N)cc2)cc1` [PENTAMIDINE] gave an IC50 of 2.3 µM.
Consider `CCCCN(CCCC)c1c(Cl)cc(S(=O)(=O)Nc2ccccc2)cc1Cl`, for which the IC50 was 9.1 µM in series [1]; above 50 µM against Tubulin; 11 µM in the series with Leishmania donovani; 1.6 µM in series [2]; 19 µM in series [3].
